Results on 17 compounds are retold here after ChEMBL document CHEMBL1155040, “Potency and selectivity of trifluoroacetylimino and pyrazinoylimino nicotinic insecticides and their fit at a unique binding site niche” (J Med Chem, 2008).

In data set [1] the test system is Musca domestica. Kind of data set: Insecticidal activity against houseflies. Type of data set: functional. The procedure, abridged:
(§1)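 Adult female houseflies were dosed by intrathoracic injection or topical application, either without or with topical pretreatment with the P450 inhibitor synergist O-propyl O-(2-propynyl)phenylphosphonate (100 µg/g) before the test chemical. Where no LD50 was obtained, percent mortality at the indicated dose is given.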

Data set [2] is described as follows: Toxicity in ip dosed Swiss Webster mouse. As to conditions: in vivo. The format is organism-based. In outline: (§2)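 Male albino Swiss-Webster mice (25-30 g) were dosed intraperitoneally. Results are LD50 in mg/kg, or percent lethality at the indicated dose, which was the maximum allowed by solubility in the vehicle.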
The nature of data set [3]: (§3) Displacement of [3H]IMI from nAChR in Drosophila brain. In outline: (§4)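 IC50 (nM, ± SD) for displacing [³H]IMI binding to native nAChR from Drosophila brain.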
The nature of data set [4]: Displacement of [3H]IMI from peach-potato aphid alpha2/rat beta2 nAChR hybrid recombinant receptor. Background: Displacement assays read how much labelled ligand stays bound in the presence of the test substance.
Data set [5] addresses Neuronal acetylcholine receptor subunit alpha-4 (Gallus gallus, UniProt P09482+P09484). Kind of data set: Displacement of [3H]nicotine from chick alpha4beta2 nAChR. In outline: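 Radioligand displacement used [³H]nicotine with chick α4β2 nAChR. Values are IC50 ± SD in nM.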
The nature of data set [6]: Lipophilicity, log P of the compound. Conditions: octanol/water. The format is physicochemical.
For data set [7], the system named is Musca domestica. Kind of data set: Insecticidal activity against intrathoracically dosed houseflies at >10 um/g. The format is functional. The procedure, abridged:
as §1

Data set [8] has as its system Mus musculus. Kind of data set: Toxicity in Swiss Webster mouse at >24 mg/kg, ip. The format is organism-based. Conditions: in vivo. The procedure, abridged:
as §2

Data set [9] relates to Culex quinquefasciatus. As to the kind of experiment: Mosquito Larvicidal activity against premethrin-susceptible fourth instar Culex quinquefasciatus CQ1 after 24 hrs. Conditions: CQ1, 24 h. Type of data set: functional. In outline: (§5)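 Larvicidal test on fourth-instar Culex quinquefasciatus, using the susceptible CQ1 colony and the permethrin-resistant Marin colony, with 24 h exposure.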

Data set [10] concerns Culex quinquefasciatus. Kind of data set: Mosquito Larvicidal activity against premethrin-resistant fourth instar Culex quinquefasciatus Marin after 24 hrs. The format is functional. The procedure, abridged:
as §5

Data set [11] has as its system Mus musculus. As to the kind of experiment: Toxicity in Swiss Webster mouse at >36 mg/kg, ip. As to conditions: in vivo. The format is organism-based. The procedure, abridged: as §2
The next data set has as its system Drosophila. Described as §3. Conditions: concentration not given here. In outline: as §4

SMILES strings stand for the structures. In brackets after ≈: the same amount, converted by molar mass.

Sequence of Neuronal acetylcholine receptor subunit alpha-4 (P09482 whole entry, one chain of several): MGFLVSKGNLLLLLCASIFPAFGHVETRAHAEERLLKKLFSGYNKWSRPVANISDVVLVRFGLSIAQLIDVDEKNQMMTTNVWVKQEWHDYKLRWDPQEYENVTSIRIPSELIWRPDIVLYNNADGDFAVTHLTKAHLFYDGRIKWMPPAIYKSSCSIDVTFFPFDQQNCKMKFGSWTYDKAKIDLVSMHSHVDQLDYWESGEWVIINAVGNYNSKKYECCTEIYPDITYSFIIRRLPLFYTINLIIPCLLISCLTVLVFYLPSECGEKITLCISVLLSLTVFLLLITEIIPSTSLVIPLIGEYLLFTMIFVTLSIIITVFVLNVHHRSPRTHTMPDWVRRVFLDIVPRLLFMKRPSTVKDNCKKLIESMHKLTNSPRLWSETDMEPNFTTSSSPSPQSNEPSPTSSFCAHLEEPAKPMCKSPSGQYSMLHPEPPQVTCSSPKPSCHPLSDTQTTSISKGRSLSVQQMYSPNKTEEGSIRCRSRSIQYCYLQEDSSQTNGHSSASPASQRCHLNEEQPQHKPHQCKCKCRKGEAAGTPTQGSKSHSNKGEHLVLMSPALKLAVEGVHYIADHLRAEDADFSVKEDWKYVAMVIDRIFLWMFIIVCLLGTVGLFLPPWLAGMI

In the case of `Clc1ccc(C(c2ccc(Cl)cc2)C(Cl)(Cl)Cl)cc1` [CHLOROPHENOTHANE], in the data set on Musca domestica [1], the LD50 (as a rule, the dose at which mortality reaches 50%) was determined as 14 mg/kg.
For `N#C/N=C1\SCCN1Cc1ccc(Cl)nc1` [THIACLOPRID], the LD50 in data set [2] was 28 mg/kg; with Musca domestica [1], above 10 mg/kg. For the same compound, the IC50 (as a rule, the concentration needed to halve the response being measured) was determined as 2.7 nM in [3], 11 nM in data set [4] and 860 nM in data set [5]. Further, the lipophilicity (logP) (usually the decadic logarithm of the partition coefficient of the neutral form, usually between octanol and water) in [6] worked out at 1.26. In the data set on Musca domestica [7], this compound came in with an Activity of 19%.
For the compound `O=C(/N=c1\sccn1Cc1ccc(Cl)nc1)c1cnccn1`, the LD50 is above 24 mg/kg in data set [2] and above 10 mg/kg in the data set on Musca domestica [1]. Further, the Activity in the data set with Mus musculus [8] and in the data set with Musca domestica [7] was 0% each time. Besides, the values for the IC50 in data set [3], in data set [4] and in [5] were 1.5 nM, 720 nM and 900 nM, respectively.
In the data set on Musca domestica [1], `CCOP(=S)(OCC)Oc1nc(Cl)c(Cl)cc1Cl` [CHLORPYRIFOS] yielded an LD50 of 2.1 mg/kg.
As to `O=C(/N=c1\[nH]ccn1Cc1ccc(Cl)nc1)C(F)(F)F`, the IC50 in [3] amounted to 7.7 nM. Also, in the data set with Musca domestica [1], the median lethal dose (LD50) is above 10 mg/kg.
Turning to `CCOP(=S)(OCC)Oc1ccc([N+](=O)[O-])cc1` [PARATHION], the LD50 with Musca domestica [1] was 1.3 mg/kg.
In turn, `O=C(/N=c1\sccn1Cc1ccc(Cl)nc1)c1ccccn1` yielded an IC50 in [3] of 13 nM. Besides, the LD50 in the data set on Musca domestica [1] is above 10 mg/kg. In the data set with Musca domestica [7], this compound yielded an Activity of 0%.
`O=[N+]([O-])/N=C1\NCCN1Cc1ccc(Cl)nc1` [IMIDACLOPRID]: the LD50 was 45 mg/kg in [2] and above 10 mg/kg in the data set on Musca domestica [1]. The half-maximal inhibitory concentration (IC50) in data set [3] is 4.3 nM; in data set [4] it was 3.6 nM; in [5] it was 2600 nM. The compound further returned an Activity in the data set on Musca domestica [7] of 0%.
With `O=C(/N=c1\sccn1Cc1ccc(Cl)nc1)C(F)(F)F`, the LD50 was above 36 mg/kg in data set [2] and 0.75 mg/kg in the data set on Musca domestica [1]. Also, the IC50 in data set [3] was found to be 3.1 nM; in [4] it was 280 nM; in [5], 500 nM. The LC50 (in general, the concentration that kills 50% of the test population) in the data set with Culex quinquefasciatus [9] came out at 0.012 µg/mL (≈ 0.0373 µM); in the data set on Culex quinquefasciatus [10], 0.024 µg/mL (≈ 0.0746 µM). The same compound registered an Activity with Mus musculus [11] of 0%.
`O=C(/N=c1\sccn1Cc1ccc(Cl)nc1)c1ccncc1`: the IC50 in data set [3] worked out at 10 nM. The compound also gave an LD50 in the data set with Musca domestica [1] above 10 mg/kg. The Activity in the data set with Musca domestica [7] worked out at 0%.
On to `O=C(/N=c1\sccn1Cc1ccc(Cl)nc1)c1ccc(Cl)cc1`, for which, in [3], the IC50 is above 30000 nM. For the same compound, the inhibition (usually the relative decrease from the control value, in per cent) with Drosophila is 10%. In addition, the LD50 with Musca domestica [1] is above 10 mg/kg. Further, in the data set on Musca domestica [7], the Activity amounted to 0%.
In the data set on Musca domestica [1], `CNC(=O)Oc1ccccc1OC(C)C` [PROPOXUR] had a median lethal dose (LD50) of 23 mg/kg.
Compound `O=C(/N=c1\sccn1Cc1ccc(Cl)nc1)c1cccnc1` yielded an IC50 in [3] of 4.8 nM. The compound also returned an LD50 with Musca domestica [1] above 10 mg/kg. Moreover, the Activity in the data set with Musca domestica [7] was 0%.
`ClC1=C(Cl)[C@]2(Cl)[C@@H]3[C@@H]4C[C@@H]([C@H]5O[C@@H]45)[C@@H]3[C@@]1(Cl)C2(Cl)Cl` [DIELDRIN] showed an LD50 in the data set on Musca domestica [1] of 0.75 mg/kg.
In data set [3], `O=C(/N=c1\sccn1Cc1ccc(Cl)nc1)c1ccccc1` registered a half-maximal inhibitory concentration (IC50) of 121 nM. In the data set with Musca domestica [1], this compound returned a 50% lethal dose (LD50) above 10 mg/kg. In addition, the Activity with Musca domestica [7] is recorded as 0%.
The like results for `O=C(/N=c1\sccn1Cc1ccc(Cl)nc1)c1ccc(Cl)nc1` were, in that order, 41 nM, above 10 mg/kg and 0%.
Consider `CC1(C)C(C=C(Cl)Cl)C1C(=O)OCc1cccc(Oc2ccccc2)c1` (stereo unspecified) [PERMETHRIN], for which the LC50 was 0.005 µg/mL (≈ 0.0128 µM) with Culex quinquefasciatus [9] and 0.16 µg/mL (≈ 0.409 µM) in the data set with Culex quinquefasciatus [10].
